Laboratory results: ChEMBL document CHEMBL3808360, “Discovery of Potent Non-Nucleoside Inhibitors of Dengue Viral RNA-Dependent RNA Polymerase from a Fragment Hit Using Structure-Based Drug Design” (J Med Chem, 2016)
Active and inactive are the calls of the source. The calls are words filed in the database; no cut-off is given here.

Test system: not listed separately
Test: Inhibition of RdRp activity of Dengue virus 4 full length NS5 preincubated for 15 mins followed by RNA and NTP addition measured after 120 mins
Parameters: species or system dengue virus type 4
Details: not given
Summary of the method: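 Reaction with 100 nM DENV4 full-length NS5 and 100 nM in vitro transcribed DENV4 mini-genome RNA template (575 nt, linked 5'-3' UTRs). NTPs: 20 µM each ATP, GTP and UTP plus 5 µM ATTO-CTP. Compound (two-fold series from 20 or 100 µM) preincubated with enzyme 15 min at room temperature. RNA/NTP mix added; run 120 min. Stopped with alkaline phosphatase stop buffer, 60 min. Fluorescence read at ex 422/em 566 nm. Duplicate wells; IC₅₀ from variable-slope sigmoidal fit.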

| SMILES | IC50 [µM] |
| --- | --- |
| O=C(O)Cc1cc(CC(=O)O)cc(-c2ccccc2)c1 | 177 |
| Cc1ccc(-c2cc(CC(=O)O)cc(CC(=O)O)c2)s1 | 96 |
| N#Cc1ccc(-c2cc(CC(=O)O)cc(CC(=O)O)c2)s1 | 199 |
| COc1cc(C)c(-c2ncc[nH]2)cc1-c1ccc(C#CCO)s1 | 44 |
| COc1cc(C)c(S(=O)(=O)NC(C)=O)cc1-c1ccc(C#CCO)s1 | 2.5 |
| COc1ccc(C(=O)O)cc1-c1ccc(C#CCO)s1 | 2.3 |
| COc1cc(C)c(C(=O)O)cc1-c1ccc(C#CCO)s1 | 0.53 |
| COc1ccc(-c2nnn[nH]2)cc1-c1ccc(C#CCO)s1 | 2.4 |
| O=C(O)Cc1cc(CC(=O)O)cc(-c2ccco2)c1 | 211 |
| O=C(O)Cc1cc(CC(=O)O)cc(-c2ccc(C#CCCO)s2)c1 | 29 |
| COc1cccc(S(=O)(=O)NC(=O)c2cc(-c3ccc(C#CCO)s3)c(Cl)cc2OC)c1 | 0.14 |
| O=C(O)Cc1cc(CC(=O)O)cc(-c2ccccc2Cl)c1 | 192 |
| COc1cc(C)c(C(=O)NS(C)(=O)=O)cc1-c1ccc(C#CCO)s1 | 0.34 |

Test system: not listed separately
Test: Binding affinity to Dengue virus 4 NS5 RdRp (274 to 900 residues) by ITC method
Parameters: species or system dengue virus type 4
Details: not given
Summary of the method: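 DENV-4 RdRp (residues 274-900) at 30-50 µM in the cell, in 20 mM HEPES pH 7.0, 300 mM NaCl, 2 mM TCEP, DMSO matched to ligand. Ligand diluted from a 50 mM DMSO stock into the same buffer, typically 2.5 mM in the syringe. Run at 25°C: one 0.4 µl injection, then 15 × 2.6 µl. Heat of dilution into buffer subtracted.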

| SMILES | Kd [µM] |
| --- | --- |
| O=C(O)Cc1cc(CC(=O)O)cc(-c2ccccc2)c1 | 154 |
| N#Cc1ccc(-c2cc(CC(=O)O)cc(CC(=O)O)c2)s1 | 134 |
| COc1ccc(C(=O)O)cc1-c1ccc(C#CCO)s1 | 3.8 |
| COc1cc(C)c(C(=O)O)cc1-c1ccc(C#CCO)s1 | 1.6 |
| O=C(O)Cc1cc(CC(=O)O)cc(-c2ccco2)c1 | 552 |
| O=C(O)Cc1cc(CC(=O)O)cc(-c2ccc(C#CCCO)s2)c1 | 34 |
| COc1cc(C)c(C(=O)NS(C)(=O)=O)cc1-c1ccc(C#CCO)s1 | 2 |

Test system: not listed separately
Test: Binding affinity to biotinylated Dengue virus 4 NS5 RdRp by surface plasmon resonance analysis
Parameters: species or system dengue virus type 4
Details: not given
Summary of the method: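 Blank reference cell. Compound run as a 7-point 2-fold series, typically from 200 µM, with zero-concentration subtraction. Flow 30 µL/min, 45 s contact, 60-600 s dissociation, run from low to high concentration.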

| SMILES | Kd [µM] |
| --- | --- |
| COc1ccc(C(=O)O)cc1-c1ccc(C#CCO)s1 | 1.7 |
| COc1cc(C)c(C(=O)O)cc1-c1ccc(C#CCO)s1 | 0.11 |
| COc1cccc(S(=O)(=O)NC(=O)c2cc(-c3ccc(C#CCO)s3)c(Cl)cc2OC)c1 | 0.01 |
| COc1cc(C)c(C(=O)NS(C)(=O)=O)cc1-c1ccc(C#CCO)s1 | 0.12 |

Test system: not listed separately
Test: Apparent permeability across apical to basolateral side in human Caco2 cells at pH 7.4
Format: ADME, cell-based
Details: Caco-2, pH 7.4
Summary of the method: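 Apical-to-basal Caco-2 permeability measured at pH 7.4.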

| SMILES | Papp A→B [×10⁻⁶ cm/s] |
| --- | --- |
| COc1ccc(-c2nnn[nH]2)cc1-c1ccc(C#CCO)s1 | 1.39 |
| COc1cc(C)c(C(=O)NS(C)(=O)=O)cc1-c1ccc(C#CCO)s1 | 0.5 |

Test system: not listed separately
Test: Dissociation constant, pKa of the compound
Format: physicochemical
Details: not given

| SMILES | pKa |
| --- | --- |
| COc1cc(C)c(-c2ncc[nH]2)cc1-c1ccc(C#CCO)s1 | 6.6 |
| COc1cc(C)c(S(=O)(=O)NC(C)=O)cc1-c1ccc(C#CCO)s1 | 4.8 |
| COc1ccc(C(=O)O)cc1-c1ccc(C#CCO)s1 | 4.2 |
| COc1cc(C)c(C(=O)O)cc1-c1ccc(C#CCO)s1 | 4.2 |
| COc1cccc(S(=O)(=O)NC(=O)c2cc(-c3ccc(C#CCO)s3)c(Cl)cc2OC)c1 | 3.8 |
| COc1cc(C)c(C(=O)NS(C)(=O)=O)cc1-c1ccc(C#CCO)s1 | 4 |

Test system: not listed separately
Test: Lipophilicity, log D of the compound at pH 7.4
Format: physicochemical
Details: buffer

| SMILES | logD |
| --- | --- |
| COc1cc(C)c(-c2ncc[nH]2)cc1-c1ccc(C#CCO)s1 | 3.6 |
| COc1cc(C)c(S(=O)(=O)NC(C)=O)cc1-c1ccc(C#CCO)s1 | 0.78 |
| COc1ccc(C(=O)O)cc1-c1ccc(C#CCO)s1 | 0.79 |
| COc1cc(C)c(C(=O)O)cc1-c1ccc(C#CCO)s1 | 1.2 |
| COc1cccc(S(=O)(=O)NC(=O)c2cc(-c3ccc(C#CCO)s3)c(Cl)cc2OC)c1 | 0.9 |
| COc1cc(C)c(C(=O)NS(C)(=O)=O)cc1-c1ccc(C#CCO)s1 | 0.8 |

Test system: dengue virus type 1
Test: Antiviral activity against Dengue virus 1 MY97-10245 infected in human A549 cells assessed as reduction in DENV envelope protein level after 48 hrs
Format: functional, organism-based
Details: MY97-10245, A549, 48 h
Summary of the method: (§1)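 A549 cells (~7×10^3/well) seeded in Ham's F-12K with 2% FBS, 1 mM L-glutamine and 1% penicillin-streptomycin, held overnight at 37°C, 5% CO₂. Infected at 24 h post-seeding (DENV1 MOI 0.5, DENV2 MOI 0.3, DENV3 MOI 1, DENV4 MOI 0.5). Compound added at once as a 10-point, 3-fold series, 0.5% DMSO final. Fixed at 48 h with 4% paraformaldehyde. Stained with Dylight 488-4G2 anti-envelope antibody and DRAQ5 nuclear stain. Envelope protein quantified by high-content imaging; EC₅₀ calculated.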

| SMILES | EC50 [µM] |
| --- | --- |
| COc1cccc(S(=O)(=O)NC(=O)c2cc(-c3ccc(C#CCO)s3)c(Cl)cc2OC)c1 | 6.8 |
| COc1cc(C)c(C(=O)NS(C)(=O)=O)cc1-c1ccc(C#CCO)s1 | > 50 |

Test system: dengue virus type 2
Test: Antiviral activity against Dengue virus 2 MY97-10340 infected in human A549 cells assessed as reduction in DENV envelope protein level after 48 hrs
Format: functional, organism-based
Details: MY97-10340, A549, 48 h
Summary of the method: as §1

| SMILES | EC50 [µM] |
| --- | --- |
| COc1cccc(S(=O)(=O)NC(=O)c2cc(-c3ccc(C#CCO)s3)c(Cl)cc2OC)c1 | 13 |
| COc1cc(C)c(C(=O)NS(C)(=O)=O)cc1-c1ccc(C#CCO)s1 | > 50 |

Test system: dengue virus type 3
Test: Antiviral activity against Dengue virus 3 MY05-34640 infected in human A549 cells assessed as reduction in DENV envelope protein level after 48 hrs
Format: functional, organism-based
Details: MY05-34640, A549, 48 h
Summary of the method: as §1

| SMILES | EC50 [µM] |
| --- | --- |
| COc1cccc(S(=O)(=O)NC(=O)c2cc(-c3ccc(C#CCO)s3)c(Cl)cc2OC)c1 | 5.5 |
| COc1cc(C)c(C(=O)NS(C)(=O)=O)cc1-c1ccc(C#CCO)s1 | > 50 |

Test system: dengue virus type 4
Test: Antiviral activity against Dengue virus 4 MY01-22713 infected in human A549 cells assessed as reduction in DENV envelope protein level after 48 hrs
Format: functional, organism-based
Details: MY01-22713, A549, 48 h
Summary of the method: as §1

| SMILES | EC50 [µM] |
| --- | --- |
| COc1cccc(S(=O)(=O)NC(=O)c2cc(-c3ccc(C#CCO)s3)c(Cl)cc2OC)c1 | 7 |
| COc1cc(C)c(C(=O)NS(C)(=O)=O)cc1-c1ccc(C#CCO)s1 | > 50 |

Test system: dengue virus type 1
Test: Antiviral activity against Dengue virus 1 MY97-10245 infected in human A549 cells assessed as reduction in DENV envelope protein level up to 50 uM after 48 hrs
Format: functional, organism-based
Details: not given
Summary of the method: as §1

| SMILES | Activity |
| --- | --- |
| COc1cc(C)c(C(=O)O)cc1-c1ccc(C#CCO)s1 | inactive |
| COc1cc(C)c(C(=O)NS(C)(=O)=O)cc1-c1ccc(C#CCO)s1 | inactive |

Test system: dengue virus type 2
Test: Antiviral activity against Dengue virus 2 MY97-10340 infected in human A549 cells assessed as reduction in DENV envelope protein level up to 50 uM after 48 hrs
Format: functional, organism-based
Details: not given
Summary of the method: as §1

| SMILES | Activity |
| --- | --- |
| COc1cc(C)c(C(=O)O)cc1-c1ccc(C#CCO)s1 | inactive |
| COc1cc(C)c(C(=O)NS(C)(=O)=O)cc1-c1ccc(C#CCO)s1 | inactive |

Test system: dengue virus type 3
Test: Antiviral activity against Dengue virus 3 MY05-34640 infected in human A549 cells assessed as reduction in DENV envelope protein level up to 50 uM after 48 hrs
Format: functional, organism-based
Details: not given
Summary of the method: as §1

| SMILES | Activity |
| --- | --- |
| COc1cc(C)c(C(=O)O)cc1-c1ccc(C#CCO)s1 | inactive |
| COc1cc(C)c(C(=O)NS(C)(=O)=O)cc1-c1ccc(C#CCO)s1 | inactive |

Test system: dengue virus type 4
Test: Antiviral activity against Dengue virus 4 MY01-22713 infected in human A549 cells assessed as reduction in DENV envelope protein level up to 50 uM after 48 hrs
Format: functional, organism-based
Details: not given
Summary of the method: as §1

| SMILES | Activity |
| --- | --- |
| COc1cc(C)c(C(=O)O)cc1-c1ccc(C#CCO)s1 | inactive |
| COc1cc(C)c(C(=O)NS(C)(=O)=O)cc1-c1ccc(C#CCO)s1 | inactive |
